Test results from ChEMBL document CHEMBL1148508, “Design and synthesis of phosphotyrosine peptidomimetic prodrugs” (J Med Chem, 2006).
pIC50: −log10 of the molar value.

How the values were obtained:
Jurkat = assay: Inhibition of NFAT-mediated luciferase gene transcription in human jurkat J77 cell line after 6 hrs; format: functional, cell-based
Procedure, shortened: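 Jurkat J77 cells electroporated (300 V, 800 μF) with NFAT-luciferase plasmid (four NFAT sites), grown 24 h in FBS-RPMI. Pretreated 1 h with compound (0.1-1000 μM, DMSO stocks), then stimulated with PMA plus anti-CD3 (2 μg/well) for 6 h. Lysate luciferase read; sigmoidal fit of RLU vs log concentration, IC50 = 50% drop versus DMSO control; mean ± S.E., n = 4.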

[1] = tested on: Panel NCI-62 (62 carcinoma cell lines); assay: Antiproliferative activity against human NCI62 cell line after 48 hrs; format: functional
Procedure, shortened: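 NCI 60-panel screen (62 cell lines): cells grown 24 h in supplemented RPMI 1640, then exposed to drug 48 h at 5 concentrations, 10^-8 to 10^-4 M. Stopped with cold trichloroacetic acid, fixed, sulforhodamine B stained, bound dye solubilized and absorbance read. Growth inhibition from time-zero, control and treated absorbances; GI50 as mean ± S.D. across 62 lines.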

| Compound | pIC50 (Jurkat) | GI50 [1] [µM] |
| --- | --- | --- |
| CC(NC(=O)Cc1ccc(OP(=O)(OCc2ccc([N+](=O)[O-])o2)N(C)CCCCCl)cc1)c1ccc(OCC2CCCCC2)c(C(N)=O)c1 (stereo not given) | 5.05 | 3 |
| CC(NC(=O)c1ccc(NP(=O)(OCc2ccc([N+](=O)[O-])o2)N(C)CCCCCl)cc1)c1ccc(OCC2CCCCC2)c(C(N)=O)c1 (stereo not given) | 4.80 | 18 |
| CC(NC(=O)c1ccc(OP(=O)(OCc2ccc([N+](=O)[O-])o2)N(C)CCCCCl)cc1)c1ccc(OCC2CCCCC2)c(C(N)=O)c1 (stereo not given) | 4.51 | 12 |
| CC(=O)N[C@@H](Cc1ccc(NP(=O)(OCc2ccc([N+](=O)[O-])o2)N(C)CCCCCl)cc1)C(=O)NC(C)c1ccc(OCC2CCCCC2)c(C(N)=O)c1 (stereo not given in full) | 4.55 | – |
| CC(NC(=O)Cc1ccc(NP(=O)(OCc2ccc([N+](=O)[O-])o2)N(C)CCCCCl)cc1)c1ccc(OCC2CCCCC2)c(C(N)=O)c1 (stereo not given) | 4.70 | – |
| CC(=O)N[C@@H](Cc1ccc(OP(=O)(OCc2ccc([N+](=O)[O-])o2)N(C)CCCCCl)cc1)C(=O)NC(C)c1ccc(OCC2CCCCC2)c(C(N)=O)c1 (stereo not given in full) | 4.68 | 6 |
